According to ChEMBL document CHEMBL5356993, “Novel pyrazolo[3,4-d]pyrimidine derivatives: design, synthesis, anticancer evaluation, VEGFR-2 inhibition, and antiangiogenic activity” (RSC Med Chem, 2023):

What was measured:
Type in all cases: functional
Details in all cases: read-out: GI
HCC 2998 = assay: Antiproliferative activity against human HCC 2998 cells assessed as cell growth inhibition at 10 uM incubated for 48 hrs by SRB assay relative to control
HT-29 = assay: Antiproliferative activity against human HT-29 cells assessed as cell growth inhibition at 10 uM incubated for 48 hrs by SRB assay relative to control
Method in brief: (§1)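 Cells plated in 96-well plates at […] cells/well and preincubated 24 h at 37 °C, 5% CO2. Time-zero plates were TCA-fixed. Compound was diluted in medium with 50 µg/mL gentamicin and cells exposed for 48 h. Adherent cells fixed with 10% final TCA; suspension cells with 16% final TCA. Plates stained with 0.4% SRB in 1% acetic acid, dye solubilized in 10 mM Trizma, absorbance read at 515 nm. Percent growth calculated against time-zero and control.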

MDA-MB-435 = assay: Antiproliferative activity against human MDA-MB-435 cells assessed as cell growth inhibition at 10 uM incubated for 48 hrs by SRB assay relative to control
HCT-15 = assay: Antiproliferative activity against human HCT-15 cells assessed as cell growth inhibition at 10 uM incubated for 48 hrs by SRB assay relative to control
MCF7 = assay: Antiproliferative activity against human MCF7 cells assessed as cell growth inhibition at 10 uM incubated for 48 hrs by SRB assay relative to control
DU-145 = assay: Antiproliferative activity against human DU-145 cells assessed as cell growth inhibition at 10 uM incubated for 48 hrs by SRB assay relative to control
CAKI-1 = assay: Antiproliferative activity against human CAKI-1 cells assessed as cell growth inhibition at 10 uM incubated for 48 hrs by SRB assay relative to control
SF-268 = assay: Antiproliferative activity against human SF-268 cells assessed as cell growth inhibition at 10 uM incubated for 48 hrs by SRB assay relative to control
SN12C = assay: Antiproliferative activity against human SN12C cells assessed as cell growth inhibition at 10 uM incubated for 48 hrs by SRB assay relative to control
SK-MEL-2 = assay: Antiproliferative activity against human SK-MEL-2 cells assessed as cell growth inhibition at 10 uM incubated for 48 hrs by SRB assay relative to control; method in brief: as §1
NCI-H226 = assay: Antiproliferative activity against human NCI-H226 cells assessed as cell growth inhibition at 10 uM incubated for 48 hrs by SRB assay relative to control; method in brief: as §1
NCI-H460 = assay: Antiproliferative activity against human NCI-H460 cells assessed as cell growth inhibition at 10 uM incubated for 48 hrs by SRB assay relative to control
OVCAR-3 = assay: Antiproliferative activity against human OVCAR-3 cells assessed as cell growth inhibition at 10 uM incubated for 48 hrs by SRB assay relative to control; method in brief: as §1
NCI-H322M = assay: Antiproliferative activity against human NCI-H322M cells assessed as cell growth inhibition at 10 uM incubated for 48 hrs by SRB assay relative to control
TK-10 = assay: Antiproliferative activity against human TK-10 cells assessed as cell growth inhibition at 10 uM incubated for 48 hrs by SRB assay relative to control
Method in brief: (§2)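 Cells pre-incubated 24 h at 37°C, 5% CO2, then exposed to compound (DMSO stock diluted in medium with 50 µg/mL gentamicin) for 48 h. Adherent cells fixed with cold TCA (final 10%, 60 min, 4°C); suspension cells fixed with 16% TCA final. Stained with 0.4% SRB in 1% acetic acid for 10 min, dye solubilized in 10 mM Trizma base, absorbance read at 515 nm. Growth calculated against time-zero and untreated control plates.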

HOP-92 = assay: Antiproliferative activity against human HOP-92 cells assessed as cell growth inhibition at 10 uM incubated for 48 hrs by SRB assay relative to control; method in brief: as §1
RXF 393 = assay: Antiproliferative activity against human RXF 393 cells assessed as cell growth inhibition at 10 uM incubated for 48 hrs by SRB assay relative to control; method in brief: as §1
A498 = assay: Antiproliferative activity against human A498 cells assessed as cell growth inhibition at 10 uM incubated for 48 hrs by SRB assay relative to control; method in brief: as §1
RPMI-8226 = assay: Antiproliferative activity against human RPMI-8226 cells assessed as cell growth inhibition at 10 uM incubated for 48 hrs by SRB assay relative to control
Hs-578T = assay: Antiproliferative activity against human Hs-578T cells assessed as cell growth inhibition at 10 uM incubated for 48 hrs by SRB assay relative to control; method in brief: as §1
NCI-H522 = assay: Antiproliferative activity against human NCI-H522 cells assessed as cell growth inhibition at 10 uM incubated for 48 hrs by SRB assay relative to control; method in brief: as §1
BT-549 = assay: Antiproliferative activity against human BT-549 cells assessed as cell growth inhibition at 10 uM incubated for 48 hrs by SRB assay relative to control
SF-539 = assay: Antiproliferative activity against human SF-539 cells assessed as cell growth inhibition at 10 uM incubated for 48 hrs by SRB assay relative to control; method in brief: as §1
SNB-75 = assay: Antiproliferative activity against human SNB-75 cells assessed as cell growth inhibition at 10 uM incubated for 48 hrs by SRB assay relative to control; method in brief: as §2
M14 = assay: Antiproliferative activity against human M14 cells assessed as cell growth inhibition at 10 uM incubated for 48 hrs by SRB assay relative to control; method in brief: as §1
LOX IMVI = assay: Antiproliferative activity against human LOX IMVI cells assessed as cell growth inhibition at 10 uM incubated for 48 hrs by SRB assay relative to control
NCI/ADR-RES = assay: Antiproliferative activity against human NCI-ADR-RES cells assessed as cell growth inhibition at 10 uM incubated for 48 hrs by SRB assay relative to control
786-0 = assay: Antiproliferative activity against human 786-0 cells assessed as cell growth inhibition at 10 uM incubated for 48 hrs by SRB assay relative to control
PC-3 = assay: Antiproliferative activity against human PC-3 cells assessed as cell growth inhibition at 10 uM incubated for 48 hrs by SRB assay relative to control
OVCAR-5 = assay: Antiproliferative activity against human OVCAR-5 cells assessed as cell growth inhibition at 10 uM incubated for 48 hrs by SRB assay relative to control; method in brief: as §1
SF-295 = assay: Antiproliferative activity against human SF-295 cells assessed as cell growth inhibition at 10 uM incubated for 48 hrs by SRB assay relative to control; method in brief: as §1
CCRF-CEM = assay: Antiproliferative activity against human CCRF-CEM cells assessed as cell growth inhibition at 10 uM incubated for 48 hrs by SRB assay relative to control; method in brief: as §1
UACC-257 = assay: Antiproliferative activity against human UACC-257 cells assessed as cell growth inhibition at 10 uM incubated for 48 hrs by SRB assay relative to control; method in brief: as §2
HOP-62 = assay: Antiproliferative activity against human HOP-62 cells assessed as cell growth inhibition at 10 uM incubated for 48 hrs by SRB assay relative to control

Structure (SMILES): Cc1nc2c(cnn2-c2ccccc2)c(=O)n1-c1ccc(NC(=O)c2ccc(Cl)cc2)cc1
- inhibition of growth at 10 µM (HCC 2998): 15.8%
- inhibition of growth at 10 µM (HT-29): 28%
- inhibition of growth at 10 µM (MDA-MB-435): 30.2%
- inhibition of growth at 10 µM (HCT-15): 23.2%
- inhibition of growth at 10 µM (MCF7): 46.8%
- inhibition of growth at 10 µM (DU-145): 17.8%
- inhibition of growth at 10 µM (CAKI-1): 29.7%
- inhibition of growth at 10 µM (SF-268): < 15%
- inhibition of growth at 10 µM (SN12C): 17%
- inhibition of growth at 10 µM (SK-MEL-2): 26.1%
- inhibition of growth at 10 µM (NCI-H226): 49.1%
- inhibition of growth at 10 µM (NCI-H460): 28.8%
- inhibition of growth at 10 µM (OVCAR-3): 17.4%
- inhibition of growth at 10 µM (NCI-H322M): < 15%
- inhibition of growth at 10 µM (TK-10): 19.9%
- inhibition of growth at 10 µM (HOP-92): 37.8%
- inhibition of growth at 10 µM (RXF 393): < 15%
- inhibition of growth at 10 µM (A498): < 15%
- inhibition of growth at 10 µM (RPMI-8226): 52.9%
- inhibition of growth at 10 µM (Hs-578T): 20.1%
- inhibition of growth at 10 µM (NCI-H522): 32.3%
- inhibition of growth at 10 µM (BT-549): 36%
- inhibition of growth at 10 µM (SF-539): < 15%
- inhibition of growth at 10 µM (SNB-75): 27.5%
- inhibition of growth at 10 µM (M14): 24.6%
- inhibition of growth at 10 µM (LOX IMVI): 33.4%
- inhibition of growth at 10 µM (NCI/ADR-RES): 44.5%
- inhibition of growth at 10 µM (786-0): 20.3%
- inhibition of growth at 10 µM (PC-3): 36.7%
- inhibition of growth at 10 µM (OVCAR-5): < 15%
- inhibition of growth at 10 µM (SF-295): 45.9%
- inhibition of growth at 10 µM (CCRF-CEM): 25.3%
- inhibition of growth at 10 µM (UACC-257): 53.9%
- inhibition of growth at 10 µM (HOP-62): 41.1%
